Compound activity from PubChem BioAssay.
Rows were chosen to be rich in hits. Some 2% of all compounds tested hit in one or more screens of this group.
PPC-1+TRAIL kill – PPC-1 cancer cell killing with TRAIL present; PPC-1 cells + TRAIL, ATPLite viability luminescence; cell killing (% activity), % at 4 µM or 5 µM; actives 0.41% (n = 220,000); AID 1443;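 active means cell killing above 50% in the first pass at 4 µM, then a duplicate retest at 5 µM averaging 50% or more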;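 further: plate controls were cells with TRAIL plus DMSO for no effect and medium-only wells lacking cells for full effect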
C8 TRAIL sens – sensitizes caspase-8 expressing cells to TRAIL; NB7+C8 cells + TRAIL, ATPlite viability luminescence; inhibition (viability loss, TRAIL sensitization), % at 10 µM; actives 1% (n = 360,000); AID 624354;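 active means compounds causing at least 50% loss of cell viability in the single-dose screen, relative to plate controls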
HSP90 refold inh – HSP90 refolding inhibition in rabbit reticulocyte lysate | luciferase refolding luminescence, 3 h | inhibition, % at 5.6 µM | actives 0.91% (n = 290,000) | AID 1789;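 active means inhibition above the screen-wide mean plus 3 SD, computed separately per campaign, cut at about 16% in these data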;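 further: 0% = DMSO wells and 100% = 60 µM geldanamycin wells; inhibitors lower the luminescence because luciferase stays unfolded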
FLuc inh counter – Photinus pyralis luciferase inhibition counter-screen | P08659 | ATPLite firefly luciferase biochemical luminescence, 10 min | inhibition, % at 10 µM | actives 1.5% (n = 200,000) | AID 1006;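 active means inhibition above about 50% when tested at 10 µM, limit read from the data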
Target sequence (P08659 whole entry, looked up): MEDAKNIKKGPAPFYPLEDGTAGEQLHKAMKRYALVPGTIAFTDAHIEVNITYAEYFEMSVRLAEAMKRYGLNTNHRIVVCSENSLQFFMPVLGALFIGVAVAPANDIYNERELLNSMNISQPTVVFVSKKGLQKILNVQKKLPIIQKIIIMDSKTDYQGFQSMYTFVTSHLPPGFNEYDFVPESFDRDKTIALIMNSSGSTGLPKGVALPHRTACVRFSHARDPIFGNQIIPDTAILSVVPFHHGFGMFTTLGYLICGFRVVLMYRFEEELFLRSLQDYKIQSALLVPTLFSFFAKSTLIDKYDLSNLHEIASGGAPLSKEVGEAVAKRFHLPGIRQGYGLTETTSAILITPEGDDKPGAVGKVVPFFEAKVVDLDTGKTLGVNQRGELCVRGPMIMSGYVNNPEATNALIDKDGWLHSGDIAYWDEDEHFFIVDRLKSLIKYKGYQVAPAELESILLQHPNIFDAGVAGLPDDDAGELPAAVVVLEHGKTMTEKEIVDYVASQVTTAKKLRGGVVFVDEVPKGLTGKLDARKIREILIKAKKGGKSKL
FLuc stim CS – affects firefly luciferase, flagging false hits in luciferase stimulation screens; P08659; ATPlite luciferase biochemical, luminescence, 10 min; 0 = ATP-free wells, 1 = DMSO control; activation factor at 10 µM; 200,000 tested, under 10 active; AID 1027;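 active means luciferase activation factor, scaled between plate controls, of at least 2 with compound at 10 µM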
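Material: Luciferase/luciferin reagent mix | Doses: Test compounds dosed from 2 mM stocks in 100% DMSO | Timing: 10 min incubation after luciferase reagent addition, room temperature | Measured by: Luminescence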
* hit, by the source's call; x = not tested or not shown.

SMILES	PPC-1+TRAIL kill	C8 TRAIL sens	HSP90 refold inh	FLuc inh counter	FLuc stim CS
CC(=O)c1c(C)oc2c1C(=O)c1ccccc1C2=O	8	39	2	-10	1.1
CCC(C)NC(=O)c1cc2cc3ccc(OC)cc3nc2s1 (stereo not drawn)	33	47	4	59*	0.4
COc1ccc(/C(N)=N/OC(=O)c2ccc(OC)c([N+](=O)[O-])c2)cc1OC	3	64*	1	-4	1
Cc1cc(N/N=C/c2ccccc2)nc(NCc2ccccc2)n1	31	55*	4	76*	0.2
CN1CCN(c2ccc3sc(-n4ccc5ccccc54)nc3c2)CC1	x	68*	x	x	x
Cc1ccc(-c2nnc(-c3cccc4ccccc34)o2)cc1	x	53*	x	x	x
Cc1ccc(-n2c(C)cc(/C=N/Nc3ccc([N+](=O)[O-])cn3)c2C)cc1	4	-22	3	-5	1.1
C(=N\Nc1ccccn1)/c1c[nH]c2ccccc12	17	13	0	x	x
Cc1cccnc1NC(=O)CNC(=O)c1cccs1	x	2	x	x	x
COc1ccc(S(=O)(=O)N(C)C[C@H]2Oc3ncc(C#CC4(O)CCCC4)cc3C(=O)N([C@@H](C)CO)C[C@@H]2C)cc1	x	-10	x	x	x
O=C(CCl)N1CCN(S(=O)(=O)c2ccc3c(c2)CCC3)CC1	x	91*	x	x	x
O=C1c2ccccc2C(=O)c2c(NCc3cccnc3)cccc21	15	7	0	8	0.9
CC(O)CNCCCOc1ccccc1OCc1ccccc1 (stereo not drawn)	2	-7	17*	0	1
O=C(CCS(=O)(=O)c1ccccc1)Nc1cccc(-c2nc3ccccc3s2)c1	22	54*	1	27	0.7
CCc1nc2c(OCc3ccc(C(F)(F)F)cc3)cccn2c1N(C=O)Cc1ccc(OC)cc1	x	13	x	x	x
O=C(NC(=S)/C(=C1\CCCCCN1)[N+](=O)[O-])c1ccccc1	x	78*	x	x	x
CNC(=O)Nc1cccc(-c2cc(-c3c(Cl)cccc3Cl)no2)c1	15	11	6	x	x
O=C(Nc1cccc(-c2ccc(N3CCOCC3)nn2)c1)c1ccccc1Cl	x	61*	x	x	x
O=C(NC1CC1)c1cc(OCC(F)(F)F)ccc1OCC(F)(F)F	-23	-4	-4	4	1
CCCCCCCCCCCCCCCC[N+](C)(C)Cc1ccc(F)cc1	x	54*	x	x	x
CC(=O)Nc1ccc(/C=N/Nc2nc3ccccc3[nH]2)cc1	12	75*	0	40	0.6
COc1cc(C(=O)Oc2ccccc2/C=N/NC(=O)c2ccc(C)c(Cl)c2)cc(OC)c1OC	52*	41	-6	-1	1
N=c1oc2cc(O)ccc2cc1C(=O)Nc1nc2ccccc2s1	-9	-2	-2	75*	0.3
COc1ccc(C(=O)Nc2ccccc2C(=O)Nc2ccccc2)cc1	x	32	x	x	x
Brc1ccc(OCCN2CCOCC2)cc1	x	3	-4	x	x
SMILES	PPC-1+TRAIL kill	C8 TRAIL sens	HSP90 refold inh	FLuc inh counter	FLuc stim CS
O=c1[nH]c(N/N=C/c2ccc(O)cc2)nc2ccccc12	8	17	1	56*	0.4
COc1ccc2c(c1OC)C(=O)N(c1cccc(C)c1)C2	15	65*	-2	84*	0.2
CC1(C(=O)Nc2cccnc2)Cc2c(-c3cccc(C(F)(F)F)c3)ccnc2O1 (stereo not drawn)	x	-7	x	x	x
Cc1cccc2sc(NNC(=O)c3cc(-c4cccs4)nc4ccccc34)nc12	9	50*	-3	-1	1
CCCN(C(=O)c1cc2c(s1)CCC2)c1c(N)n(Cc2ccccc2)c(=O)[nH]c1=O	2	-2	0	x	x
C(=Cc1cccnc1)c1ccncc1	x	-11	x	x	x
CCCc1ccc(-c2cc(NC(=O)CSc3nnc(N)s3)n(-c3ccccc3)n2)cc1	32	63*	-2	65*	0.3
c1ccc(-c2cc3cc4c(cc3cn2)OCO4)cc1	x	51*	x	x	x
O=C(C[C@H]1C/C=C\C[C@H](NC(=O)OCC2c3ccccc3-c3ccccc32)C(=O)O[C@H](c2ccccc2)CNC1=O)N[C@H](CO)Cc1ccccc1	x	85*	x	x	x
COc1ccc2cc(/C(C)=N/NC(=O)c3cc(C)oc3C)ccc2c1	x	14	x	x	x
Cc1ccc(-c2nc3cc(C)c(Br)c(C)n3c2CC(C)(C)C)cc1	x	9	x	x	x
O=C1/C(=C\c2ccc3ccccc3c2)CCCc2ccccc21	20	19	-2	52*	0.5
COC(=O)[C@@]12C[C@@H](CC(=O)NCCCN3CCCC3=O)C(=O)N(Cc3ccco3)C1=CCC(C)(C)C2	x	-2	x	x	x
CC1(C)NC(=O)N(CCCOc2ccccc2Br)C1=O	-4	10	-3	0	1
CCN1C(=O)[C@H]2[C@H]3CN=C(SCc4ccc(C)cc4)N3[C@@](C)(C(=O)OC)[C@H]2C1=O	x	-6	x	x	x
c1ccc(CSc2ccc(-c3cccs3)nn2)cc1	24	54*	-6	66*	0.3
Nc1ccc(/C=C/C(=O)c2ccco2)cc1	17	6	-1	55*	0.5
N#C/C(=C\c1ccc(O)c([N+](=O)[O-])c1)c1nc2ccccc2s1	18	2	3	10	0.9
O=C(Cn1cc(C(=O)c2ccco2)c2ccccc21)NCc1ccco1	-2	11	-1	-5	1.1
COc1cc2ccccc2cc1C(=O)NCC(c1cccs1)N(C)C (stereo not drawn)	22	35	1	64*	0.4
C[C@H](CO)N1C[C@H](C)[C@@H](CN(C)Cc2ccncc2)Oc2c(cccc2N(C)C)C1=O	x	-9	x	x	x
O=[N+]([O-])c1cc(S(=O)(=O)Oc2ccccc2)ccc1Cl	x	58*	x	x	x
CCC(=O)Nc1ccc(C(=O)OCc2ccccc2)cc1	9	2	-3	-3	1
FC(F)(F)C1=Nc2cccc3cccc(c23)N1	x	51*	x	x	x
COc1ccc(C(=O)CSc2ccc(-c3ccccc3)nn2)cc1	7	-4	4	2	1
CCCCC1CCC(C(=O)N(CCC(C)C)c2c(N)n(CCCC)c(=O)[nH]c2=O)CC1 (stereo not drawn)	x	52*	x	x	x
O=C(Nc1ccccc1)C(=O)Nc1cccnc1	23	-10	16*	x	x
